Measurements: ChEMBL document CHEMBL1124427, “Studies on prodrugs. 11. Synthesis and antimicrobial activity of N-[(4-methyl-5-methylene-2-oxo-1,3-dioxolan-4-yl)oxy]norfloxacin ” (J Med Chem, 1989)
Converted amounts (≈) assume the structure as drawn.

Columns and labels:
Staphylococcus aureus [1] = assay: Minimum inhibitory concentration tested against Staphylococcus aureus FDA207PJC-1; assay type: functional
Method in brief: (§1)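 Agar dilution used serial 2-fold dilutions in Mueller-Hinton agar, with plate concentrations of 0.006–100 µg/mL and an inoculum of about 10^8 cfu/mL.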

Bacillus subtilis = assay: Minimum inhibitory concentration tested against Bacillus subtilis ATCC 6633; assay type: functional; method in brief: as §1
[2] = Area under curve value of compound per hour after oral administration; assay type: ADME
Method in brief: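 Mice were dosed orally at the equivalent of 50 mg/kg NFLX, suspended in 0.5% sodium (carboxymethyl)cellulose. They were killed by bleeding at 0.25, 0.5, 1.0, 2.0, 3.0 and 4.0 h. Serum NFLX was measured by HPLC with UV detection at 280 nm, and AUC was expressed in µg/mL per h.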

Escherichia coli [3] = assay: Oral efficacy of compound after peroral administration on systemic infection by Escherichia coli KC-14; assay type: functional
Method in brief: (§2)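 Groups of five male ddY mice (20 ± 2 g) were given 0.5 mL of bacteria intraperitoneally at 10 or 100 times the 50% lethal dose. One hour after infection they were treated orally with compound suspended in 0.5% sodium (carboxymethyl)cellulose. Survival was scored at 1 week, and ED50 is given with 95% confidence limits.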

Staphylococcus aureus [4] = assay: Oral efficacy of compound after peroral administration on systemic infection by Staphylococcus aureus IID803; assay type: functional; method in brief: as §2
Pseudomonas aeruginosa [5] = assay: Minimum inhibitory concentration tested against Pseudomonas aeruginosa E-2; assay type: functional; method in brief: as §1
Proteus vulgaris = assay: Minimum inhibitory concentration tested against Proteus vulgaris OX-19; assay type: functional; method in brief: as §1
Serratia marcescens = assay: Minimum inhibitory concentration tested against Serratia marcescens LAM 1184; assay type: functional; method in brief: as §1
Escherichia coli [6] = assay: (§3) Minimum inhibitory concentration tested against Escherichia coli KC-14; assay type: functional; method in brief: as §1
Pseudomonas aeruginosa [7] = assay: Oral efficacy of compound after peroral administration on systemic infection by Pseudomonas aeruginosa E-2; assay type: functional; method in brief: as §2
Escherichia coli [8] = assay: Oral efficacy of compound after peroral administration on systemic infection by Escherichia coli KC-14 in rat; assay type: functional
[9] = Lethal dose of compound after peroral administration in rats; assay type: toxicity, organism-based; settings: rat, in vivo, po
Method in brief: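 Each compound was given orally as a suspension in 0.5% CMC. Deaths were counted over 1 week, and LD50 was calculated by the method of Weil.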

Klebsiella pneumoniae = assay: Minimum inhibitory concentration tested against Klebsiella pneumoniae PC1602; assay type: functional; method in brief: as §1
Escherichia coli [10] = assay: Effective dose of compound against Escherichia coli KC-14 in mice after oral administration
Escherichia coli [11] = assay: as above; remark: listed apart in the source
Escherichia coli [12] = assay: as §3; assay type: functional; remark: listed apart in the source
Method in brief: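 MIC by serial 2-fold agar dilution on Mueller-Hinton agar, with an inoculum of about 10^8 cfu/mL and plate concentrations of 0.006–100 μg/mL.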

| SMILES | MIC (Staphylococcus aureus [1]) | MIC (Bacillus subtilis) | AUC [2] | ED50 (Escherichia coli [3]) | ED50 (Staphylococcus aureus [4]) | MIC (Pseudomonas aeruginosa [5]) | MIC (Proteus vulgaris) | MIC (Serratia marcescens) | MIC (Escherichia coli [6]) | ED50 (Pseudomonas aeruginosa [7]) | ED50 (Escherichia coli [8]) | LD50 [9] | MIC (Klebsiella pneumoniae) | ED50 (Escherichia coli [10]) | ED50 (Escherichia coli [11]) | MIC (Escherichia coli [12]) |
| --- | --- | --- | --- | --- | --- | --- | --- | --- | --- | --- | --- | --- | --- | --- | --- | --- |
| C=C1OC(=O)OC1(C)ON1CCN(c2cc3c(cc2F)c(=O)c(C(=O)O)cn3CC)CC1 (stereo not given) | 0.78 µg/mL (≈ 1.74 µM) | 0.19 µg/mL (≈ 0.425 µM) | 5400 ng·h/mL | 1.31 mg/kg | 70.7 mg/kg | 6.25 µg/mL (≈ 14 µM) | 0.05 µg/mL (≈ 0.112 µM) | 3.12 µg/mL (≈ 6.97 µM) | 1.56 µg/mL (≈ 3.49 µM) | 17.7 mg/kg | 2.68 mg/kg | > 4000 mg/kg | 0.1 µg/mL (≈ 0.224 µM) | 1.31 mg/kg |  |  |
| CCn1cc(C(=O)O)c(=O)c2cc(F)c(N3CCN(Cc4oc(=O)oc4C)CC3)cc21 | 0.39 µg/mL (≈ 0.904 µM) | 0.19 µg/mL (≈ 0.44 µM) | 5700 ng·h/mL | 1.93 mg/kg | 93.3 mg/kg | 1.56 µg/mL (≈ 3.62 µM) | 0.1 µg/mL (≈ 0.232 µM) | 0.39 µg/mL (≈ 0.904 µM) |  | 20.3 mg/kg | 6.16 mg/kg | > 4000 mg/kg | 0.1 µg/mL (≈ 0.232 µM) |  | 1.93 mg/kg | 0.2 µg/mL (≈ 0.464 µM) |
| CCn1cc(C(=O)O)c(=O)c2cc(F)c(N3CCNCC3)cc21 [NORFLOXACIN] | 0.19 µg/mL (≈ 0.595 µM) | 0.19 µg/mL (≈ 0.595 µM) | 1800 ng·h/mL | 3.15 mg/kg |  | 0.39 µg/mL (≈ 1.22 µM) | 0.05 µg/mL (≈ 0.157 µM) | 0.19 µg/mL (≈ 0.595 µM) |  | 77.1 mg/kg |  | > 4000 mg/kg | 0.05 µg/mL (≈ 0.157 µM) |  | 3.13 mg/kg | 0.1 µg/mL (≈ 0.313 µM) |
